Data: ChEMBL document CHEMBL4304745, “On the Process of Discovering Leads That Target the Heparin-Binding Site of Neutrophil Elastase in the Sputum of Cystic Fibrosis Patients” (J Med Chem, 2019)
Active and inactive are the calls of the source. The rule behind the calls is not given here.

What was measured:
Neutrophil elastase = molecular target: T1, Neutrophil elastase (Homo sapiens, UniProt P08246); experiment: Inhibition of human neutrophil elastase using S1384 as substrate preincubated for 5 mins followed by substrate addition
T1 sequence (P08246 whole entry): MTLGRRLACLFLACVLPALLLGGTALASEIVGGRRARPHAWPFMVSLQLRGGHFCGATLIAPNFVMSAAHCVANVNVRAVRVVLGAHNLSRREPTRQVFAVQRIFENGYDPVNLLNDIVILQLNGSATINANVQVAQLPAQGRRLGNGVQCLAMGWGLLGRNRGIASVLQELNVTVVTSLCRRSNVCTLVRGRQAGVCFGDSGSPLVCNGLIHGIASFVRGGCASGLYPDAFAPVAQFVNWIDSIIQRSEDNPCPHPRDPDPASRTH

[1] = molecular target: T2, Neutrophil elastase (Homo sapiens) (UniProt P08246); experiment: Mixed type inhibition of human neutrophil elastase assessed as decrease in Vmax for substrate at 1000 uM using varying levels of S1384 as substrate by Michaelis-Menten plot analysis relative to control
T2 sequence (whole entry): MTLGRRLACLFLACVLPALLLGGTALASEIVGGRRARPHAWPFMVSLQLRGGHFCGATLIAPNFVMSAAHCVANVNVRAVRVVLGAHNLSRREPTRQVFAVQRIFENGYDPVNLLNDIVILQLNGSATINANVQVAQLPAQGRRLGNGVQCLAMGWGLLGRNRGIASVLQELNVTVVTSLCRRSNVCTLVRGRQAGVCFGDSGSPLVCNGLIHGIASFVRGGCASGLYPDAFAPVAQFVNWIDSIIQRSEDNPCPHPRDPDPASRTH

Prothrombin = Prothrombin (Homo sapiens, UniProt P00734); experiment: Inhibition of thrombin (unknown origin) using spectrozyme as substrate preincubated for 5 mins followed by substrate addition
Homo sapiens [2] = species: Homo sapiens; experiment: Selectivity ratio of IC50 for thrombin (unknown origin) to IC50 for human neutrophil elastase
Plasma [3] = experiment: Anticoagulant activity in human plasma assessed as effect on activated partial thromboplastin time at 855 uM measured after 5 mins; assay type: ADME, cell-free
How it was run: (§1)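 APTT and PT recorded in human plasma with compound present at concentrations up to 855 µM. The read-out is the change in clotting time relative to untreated plasma.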

Plasma [4] = experiment: Anticoagulant activity in human plasma assessed as effect on prothrombin time at 855 uM measured after 5 mins; assay type: ADME, cell-free; how it was run: as §1
Homo sapiens [5] = species: Homo sapiens; experiment: Selectivity ratio of IC50 for factor 11 (unknown origin) to IC50 for human neutrophil elastase
Myeloblastin = molecular target: T3, Myeloblastin (Homo sapiens, UniProt P24158); experiment: Inhibition of human neutrophil proteinase 3 using M4765 as substrate preincubated for 5 mins followed by substrate addition
T3 sequence (P24158 whole entry): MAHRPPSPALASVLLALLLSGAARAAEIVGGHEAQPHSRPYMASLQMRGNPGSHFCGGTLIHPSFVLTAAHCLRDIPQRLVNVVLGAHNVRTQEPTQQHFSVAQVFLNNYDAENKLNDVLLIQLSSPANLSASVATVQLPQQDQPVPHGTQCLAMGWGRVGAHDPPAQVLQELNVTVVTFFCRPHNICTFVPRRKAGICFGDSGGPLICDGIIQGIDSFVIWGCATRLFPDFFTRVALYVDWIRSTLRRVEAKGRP

Plasminogen = Plasminogen (Homo sapiens, UniProt P00747); experiment: Inhibition of plasmin (unknown origin) using spectrozyme as substrate preincubated for 5 mins followed by substrate addition
[6] = molecular target: T2, Neutrophil elastase (Homo sapiens); experiment: Inhibition of human neutrophil elastase assessed as reduction in elastin-congo red hydrolysis preincubated for 30 mins followed by elastin-congo red addition measured after 48 hrs
How it was run: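 Elastin-congo red hydrolysis by HNE at pH 8. Congo red released by elastin degradation is quantified by absorbance at 497 nm. Run in triplicate; error bars are one standard deviation.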

[7] = molecular target: T2, Neutrophil elastase (Homo sapiens); experiment: Inhibition of neutrophil elastase in cystic fibrosis patient-derived sputum using S1384 as substrate measured after 2 hrs in presence of DNAse1 and 150 mM NaCl; assay type: tissue-based
How it was run: (§2)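 Sputum from cystic fibrosis patients is cleared of insoluble debris by centrifugation and treated with DNase. HNE activity is then read by chromogenic substrate hydrolysis across increasing compound concentrations, up to about 2 mM.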

Homo sapiens [8] = species: Homo sapiens; experiment: Selectivity ratio of IC50 for factor 10a (unknown origin) to IC50 for human neutrophil elastase
[9] = Solubility of the compound in water; assay type: physicochemical
Homo sapiens [10] = species: Homo sapiens; experiment: Selectivity ratio of IC50 for plasmin (unknown origin) to IC50 for human neutrophil elastase
Coagulation factor X = Coagulation factor X (Homo sapiens, UniProt P00742); experiment: Inhibition of factor 10a (unknown origin) using spectrozyme as substrate preincubated for 5 mins followed by substrate addition
[11] = molecular target: T2, Neutrophil elastase (Homo sapiens); experiment: Inhibition of neutrophil elastase in cystic fibrosis patient-derived sputum at 2 mM using S1384 as substrate measured after 2 hrs in presence of DNAse1 and 400 mM NaCl; assay type: tissue-based; how it was run: as §2
Coagulation factor XI = Coagulation factor XI (Homo sapiens, UniProt P03951); experiment: Inhibition of factor 11a (unknown origin) using S-2366 as substrate preincubated for 5 mins followed by substrate addition
Cathepsin G = molecular target: T4, Cathepsin G (Homo sapiens, UniProt P08311); experiment: Inhibition of human leukocyte cathepsin G using S7388 as substrate preincubated for 5 mins followed by substrate addition
T4 sequence (P08311 whole entry): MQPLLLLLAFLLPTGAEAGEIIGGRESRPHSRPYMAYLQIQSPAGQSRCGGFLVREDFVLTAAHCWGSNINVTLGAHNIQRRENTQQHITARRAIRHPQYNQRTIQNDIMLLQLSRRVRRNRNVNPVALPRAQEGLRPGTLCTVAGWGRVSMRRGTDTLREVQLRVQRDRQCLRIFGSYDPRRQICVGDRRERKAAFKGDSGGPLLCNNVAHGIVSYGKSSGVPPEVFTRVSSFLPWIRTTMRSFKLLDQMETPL

[12] = molecular target: T2, Neutrophil elastase (Homo sapiens); experiment: Inhibition of neutrophil elastase in cystic fibrosis patient-derived sputum 2 mM using S1384 as substrate measured after 2 hrs; assay type: tissue-based
[13] = molecular target: T2, Neutrophil elastase (Homo sapiens); experiment: Inhibition of neutrophil elastase in cystic fibrosis patient-derived sputum at 2 mM using S1384 as substrate measured after 2 hrs in presence of DNAse1 and 150 mM NaCl; assay type: tissue-based; how it was run: as §2
[14] = molecular target: T2, Neutrophil elastase (Homo sapiens); experiment: Inhibition of neutrophil elastase in cystic fibrosis patient-derived sputum up to 250 using S1384 as substrate measured after 2 hrs in presence of DNAse1 and 150 mM NaCl; assay type: tissue-based
[15] = molecular target: T2, Neutrophil elastase (Homo sapiens); experiment: Mixed type inhibition of human neutrophil elastase assessed as increase in Km for substrate at 1000 uM using varying levels of S1384 as substrate by Michaelis-Menten plot analysis relative to control
Plasma [16] = experiment: Anticoagulant activity in human plasma assessed as concentration required to double the prothrombin time measured after 5 mins; assay type: ADME, cell-free
How it was run: (§3)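 Clotting times (APTT and PT) measured in human plasma over a range of compound concentrations. The value is the concentration needed to double each clotting time.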

Plasma [17] = experiment: Anticoagulant activity in human plasma assessed as concentration required to double the activated partial thromboplastin time measured after 5 mins; assay type: ADME, cell-free; how it was run: as §3

Chain of Coagulation factor XI (P03951 19-387 limits assumed): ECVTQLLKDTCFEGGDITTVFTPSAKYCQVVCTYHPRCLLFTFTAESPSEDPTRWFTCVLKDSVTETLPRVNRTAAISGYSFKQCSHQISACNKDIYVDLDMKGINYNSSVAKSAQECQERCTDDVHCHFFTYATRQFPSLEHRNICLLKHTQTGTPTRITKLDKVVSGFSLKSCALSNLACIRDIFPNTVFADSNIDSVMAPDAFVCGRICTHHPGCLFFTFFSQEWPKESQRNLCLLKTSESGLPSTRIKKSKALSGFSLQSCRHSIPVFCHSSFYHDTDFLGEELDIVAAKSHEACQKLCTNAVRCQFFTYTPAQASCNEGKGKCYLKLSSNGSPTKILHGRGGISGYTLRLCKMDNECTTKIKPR
Chain of Coagulation factor XI (P03951 388-625 limits assumed): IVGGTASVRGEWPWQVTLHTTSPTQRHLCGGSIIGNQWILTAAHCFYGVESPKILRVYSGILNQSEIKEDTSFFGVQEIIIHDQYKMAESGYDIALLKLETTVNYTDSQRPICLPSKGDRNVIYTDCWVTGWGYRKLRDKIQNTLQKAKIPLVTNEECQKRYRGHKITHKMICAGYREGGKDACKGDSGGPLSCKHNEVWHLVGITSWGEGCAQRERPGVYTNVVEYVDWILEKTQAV
Chain of Plasminogen (P00747 97-580 limits assumed): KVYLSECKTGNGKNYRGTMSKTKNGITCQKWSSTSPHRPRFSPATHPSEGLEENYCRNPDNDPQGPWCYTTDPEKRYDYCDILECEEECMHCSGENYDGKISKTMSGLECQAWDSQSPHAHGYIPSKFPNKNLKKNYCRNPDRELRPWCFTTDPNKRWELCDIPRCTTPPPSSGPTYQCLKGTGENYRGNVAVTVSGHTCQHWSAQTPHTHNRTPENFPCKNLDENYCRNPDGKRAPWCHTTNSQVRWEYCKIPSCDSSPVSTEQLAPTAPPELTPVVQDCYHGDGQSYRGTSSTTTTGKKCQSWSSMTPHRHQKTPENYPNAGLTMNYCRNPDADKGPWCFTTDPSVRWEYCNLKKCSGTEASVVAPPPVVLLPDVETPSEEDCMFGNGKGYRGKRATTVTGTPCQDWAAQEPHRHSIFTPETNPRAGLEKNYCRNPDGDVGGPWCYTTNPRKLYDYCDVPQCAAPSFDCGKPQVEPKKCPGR
Chain of Plasminogen (P00747 581-810 limits assumed): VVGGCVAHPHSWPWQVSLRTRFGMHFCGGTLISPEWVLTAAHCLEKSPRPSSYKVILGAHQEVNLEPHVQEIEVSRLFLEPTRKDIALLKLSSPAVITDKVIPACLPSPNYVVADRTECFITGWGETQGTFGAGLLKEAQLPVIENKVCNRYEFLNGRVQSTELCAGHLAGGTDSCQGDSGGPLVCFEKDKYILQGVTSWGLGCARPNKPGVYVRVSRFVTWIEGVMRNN
Chain of Coagulation factor X (P00742 41-179 limits assumed): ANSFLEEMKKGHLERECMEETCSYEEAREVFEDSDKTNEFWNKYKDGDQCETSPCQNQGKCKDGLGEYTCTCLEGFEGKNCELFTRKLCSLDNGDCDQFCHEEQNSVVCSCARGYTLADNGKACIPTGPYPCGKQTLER
Chain of Coagulation factor X (P00742 235-488 limits assumed): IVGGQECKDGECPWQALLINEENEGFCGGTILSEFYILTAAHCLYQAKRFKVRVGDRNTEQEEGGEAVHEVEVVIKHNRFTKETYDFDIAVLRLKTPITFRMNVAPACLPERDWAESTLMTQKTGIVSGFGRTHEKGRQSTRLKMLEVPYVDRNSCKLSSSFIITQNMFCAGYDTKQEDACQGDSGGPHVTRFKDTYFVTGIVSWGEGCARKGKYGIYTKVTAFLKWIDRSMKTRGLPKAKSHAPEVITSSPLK

Q: For `O=c1c(OS(=O)(=O)O)c(-c2ccc(OS(=O)(=O)O)c(OS(=O)(=O)O)c2)oc2cc(OS(=O)(=O)O)cc(OCc3ccc(COc4cc(OS(=O)(=O)O)cc5oc(-c6ccc(OS(=O)(=O)O)c(OS(=O)(=O)O)c6)c(OS(=O)(=O)O)c(=O)c45)cc3)c12`, which IC50 (Neutrophil elastase) is on record?
A: 230 nM

Q: Which results are given for `O=c1cc(-c2ccc(OS(=O)(=O)[O-])cc2)oc2cc(OS(=O)(=O)[O-])cc(OCc3cccc(COc4cc(OS(=O)(=O)[O-])cc5oc(-c6ccc(OS(=O)(=O)[O-])cc6)cc(=O)c45)n3)c12.[Na+].[Na+].[Na+].[Na+]`?
A: fold change (FC) [1]: 2.5; inhibition (INH) (Prothrombin): Active; Ratio IC50 (Homo sapiens [2]): > 50; Activity (Plasma [3]): Non-Toxic; Activity (Plasma [4]): Non-Toxic; Ratio IC50 (Homo sapiens [5]): 28; IC50 (Myeloblastin): 54000 nM; inhibition (INH) (Plasminogen): Active; inhibition [6]: Active; inhibition [7]: Dose-dependent effect; Ratio IC50 (Homo sapiens [8]): > 50; solubility [9]: > 10000 µg/mL; Ratio IC50 (Homo sapiens [10]): > 50; inhibition (INH) (Coagulation factor X): Active; inhibition [11]: Active; inhibition (INH) (Coagulation factor XI): Active; IC50 (Cathepsin G): 1100 nM; inhibition [12]: inactive; inhibition [13]: 100%; inhibition [14]: inactive; IC50 (Neutrophil elastase): 690 nM; fold change (FC) [15]: 3

Q: With `O=C(OC[C@H]1O[C@@H](OC(=O)c2cc(OS(=O)(=O)[O-])c(O)c(OS(=O)(=O)[O-])c2)[C@H](OC(=O)c2cc(OS(=O)(=O)[O-])c(O)c(OS(=O)(=O)[O-])c2)[C@@H](OC(=O)c2cc(OS(=O)(=O)[O-])c(O)c(OS(=O)(=O)[O-])c2)[C@@H]1OC(=O)c1cc(OS(=O)(=O)[O-])c(O)c(OS(=O)(=O)[O-])c1)c1cc(OS(=O)(=O)[O-])c(O)c(OS(=O)(=O)[O-])c1.[Na+].[Na+].[Na+].[Na+].[Na+].[Na+].[Na+].[Na+].[Na+].[Na+]` [sulfated pentagalloylglucoside] as the compound, how does the 2PT (Plasma [16]) read?
A: 152 µM

Q: And the inhibition [6]?
A: Active

Q: What about the 2aPTT (Plasma [17]) of the same compound?
A: 49 µM

Q: And the IC50 (Neutrophil elastase)?
A: 40 nM
